Only some compounds are listed: those with a hit (about 2% of all), similar ones and a draw of the others.
HCV core dimer: blocks dimerization of HCV core protein. TR-FRET GST/Flag-core106 dimerization, 1536-well. inhibition, % at 5 µM. 0.33% of 300,000 active. AID 1899;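 active means inhibition above the mean of all tested compounds plus 3 SD, set per screening campaign, cut at about 45% in these data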
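Assay system – GST-tagged and Flag-tagged HCV core protein residues 1-106 · Quantity – core106 proteins, GST 13.5 nM and Flag 17 nM · Benchmarks – unlabelled core106 and no-GST-core106 wells · Read-out basis – percent inhibition of core106 dimerization signal · Detection – time-resolved FRET, ex 340 nm, em 617 and 671 nm · Schedule – 4 h at 22.5 °C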
eIF4H inh: inhibitors of RNA binding by human eIF4H | Q15056 | eIF4H fluorescence polarization binding assay | inhibition, % at 35 µM | 0.94% of 290,000 active;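 further: calls also rest on retests at 20 µM and on dose response follow-up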
MLLE-PAM2 inh: blocks PAM2 peptide binding to the PABP1 MLLE domain | P11940 | GST-MLLE / FITC-PAM2 fluorescence polarization | inhibition, % at 20 µM | 0.36% of 360,000 active | AID 588489; in the data active means inhibition above about 35%, passing the limit was not always enough
Target sequence (P11940 whole entry, looked up, the tested form may be a part): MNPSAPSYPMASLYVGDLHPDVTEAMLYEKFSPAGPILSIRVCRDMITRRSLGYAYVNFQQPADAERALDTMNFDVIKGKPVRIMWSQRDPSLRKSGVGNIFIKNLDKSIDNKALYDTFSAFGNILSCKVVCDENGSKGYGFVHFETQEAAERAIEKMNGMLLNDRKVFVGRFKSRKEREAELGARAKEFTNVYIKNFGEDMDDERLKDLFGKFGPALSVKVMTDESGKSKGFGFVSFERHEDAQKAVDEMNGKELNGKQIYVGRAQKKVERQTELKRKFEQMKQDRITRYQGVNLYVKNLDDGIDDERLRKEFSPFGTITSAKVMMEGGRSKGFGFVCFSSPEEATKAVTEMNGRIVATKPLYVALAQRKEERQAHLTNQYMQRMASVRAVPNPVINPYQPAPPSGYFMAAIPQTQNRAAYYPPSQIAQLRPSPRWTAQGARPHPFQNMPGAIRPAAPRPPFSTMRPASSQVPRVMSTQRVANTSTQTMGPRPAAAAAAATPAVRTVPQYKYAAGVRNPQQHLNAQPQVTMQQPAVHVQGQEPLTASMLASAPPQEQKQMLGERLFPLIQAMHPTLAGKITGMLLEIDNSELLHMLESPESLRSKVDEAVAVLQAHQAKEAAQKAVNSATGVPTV
HCV NS3 hel inh: inhibitors of Hepatitis C virus NS3 helicase | NS3 helicase DNA unwinding, Cy5 molecular beacon fluorescence | inhibition, % at 10.9 µM | 0.56% of 290,000 active | AID 1800;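 active means inhibition above the mean of all tested compounds plus 3 SD, set per campaign, cut at about 35% in these data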
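System: Hepatitis C virus NS3 helicase domain fragment enzyme | Reagent: Annealed dual-labelled DNA beacon duplex, ATP-started | Compound dosing: 10.9 µM single point, 0.8% DMSO | Incubation: 1 h reaction at 25 °C, ATP-initiated | Technique: Cy5 fluorescence | Evaluation: Percent inhibition from t60/t0 fluorescence ratio | Benchmarks: Low DMSO, high thioflavine S at 110 µM | Replication: Singlicate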
FID counter: counter-screen for HCV NS3 helicase inhibitors: DNA intercalator displacement; inhibition, % at 7.9 µM; DNA fluorescent intercalator displacement, fluorescence; 0.17% of 290,000 active; in the data active means inhibition above about 37%;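 further: higher means more ethidium bromide displaced from hairpin DNA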
PABP FP inh: PABP-poly(A) binding inhibition | P11940 | PABP-poly(A) RNA binding, fluorescence polarization | inhibition, % at 35 µM | 1% of 290,000 active | AID 2014;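 further: calls also rest on retests at 20 µM and on dose response follow-up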
Hits are given with their value; 0 = inactive; ? = inconclusive; - = no result shown; + = active, no number. Unless noted, how the calls were made is not given here.

SMILES	HCV core dimer	eIF4H inh	MLLE-PAM2 inh	HCV NS3 hel inh	FID counter	PABP FP inh
COc1cc(CC(=O)Nc2ccc3c(c2)CCC3)cc(OC)c1OC	0	0	0	0	0	0
Cc1cc2cc(CNC(=O)c3ccc(S(=O)(=O)N(C)C)cc3)ccc2n1C	0	?	50.3	0	0	0
Cc1cc2c(c(=O)o1)C(Cc1ccccc1)C(C#N)=C(N)O2 (stereo unspecified)	0	69.8	0	0	0	59.1
O=C(CSc1nnc(CNC(=O)c2ccccc2F)o1)Nc1ccc2c(c1)OCO2	0	0	0	0	0	0
CC1=CC2(O)OCCN(CCO)C2=CC1=O (stereo unspecified)	0	82	0	0	0	0
CC(C)C1Nc2ccc(S(N)(=O)=O)cc2C2C=CCC21 (stereo unspecified)	0	0	0	0	0	0
COc1ccc2c(c1)[C@H]1[C@H](CO2)[C@H](c2ccccc2)[C@]2(C)C(=O)N(Cc3ccc(C)cc3)CC(=O)N12	-	-	0	-	-	-
CCCCn1c(SCC(=O)Nc2cc(C)on2)nc2ccccc2c1=O	73.2	0	0	0	0	0
Cn1cccc1C(=O)OCC(=O)Nc1sccc1C#N	-	-	0	-	-	-
COc1ccccc1NC(=O)C(C)OC(=O)C1CCC(C(C)(C)C)CC1 (stereo unspecified)	0	-	0	-	-	-
O=C(NN1C(=O)/C(=C/C=C/c2ccco2)SC1=S)c1ccccc1O	70.2	94.3	0	0	0	88.9
O=C(NCCCn1ccnc1)C1CCN(S(=O)(=O)c2cc([N+](=O)[O-])ccc2Cl)CC1	-	-	0	-	-	-
CN1CCN(S(=O)(=O)c2cccc(C(=O)N(Cc3ccccc3)c3ccccc3)c2)CC1	0	0	0	0	0	0
O=S(=O)(NC(=S)NC1CCCCC1)c1ccc(Cl)cc1	0	0	0	0	0	0
CC1(C(=O)NS(=O)(=O)Cc2ccccc2C(F)(F)F)CCN1C(=O)c1ccco1 (stereo unspecified)	-	-	0	-	-	-
O=C(COC(=O)CCc1c[nH]c(=O)[nH]1)Nc1ccccc1	0	0	53	0	0	0
CN1OC[C@@H]2CN(S(=O)(=O)c3ccccc3)[C@H](c3ccc(-n4ccnc4)cc3)C[C@@H]21	-	-	0	-	-	-
CCCCn1c(OC(=S)N(CC)CC)cc(C)nc1=S	-	-	0	-	-	-
Cc1ccc(C(=O)Sc2cccccc2=O)cc1	0	0	50	0	0	0
Cc1ccc(-c2nc3c(c(=O)[nH]c(=O)n3Cc3ccccc3)n2C)o1	-	88	0	0	0	+
[O-][n+]1c(/C=C/c2ccccc2)ccc2ccccc21	-	0	0	0	0	0
O=C(CNC(=O)c1ccccc1F)OCc1nc2ccccc2s1	0	0	0	0	0	0
COc1cccc(NC(=O)c2cc(-c3ccc(C)o3)nc3ccccc23)c1	48	0	0	0	0	0
Cc1ccc(-c2nnc(-c3ccccc3)o2)cc1	0	0	0	0	0	0
CCOC(=O)/C=c1\s/c(=C\c2ccc(C(F)(F)F)cc2)c(=O)n1CC(=O)NCc1ccco1	54	0	0	0	0	0
SMILES	HCV core dimer	eIF4H inh	MLLE-PAM2 inh	HCV NS3 hel inh	FID counter	PABP FP inh
COc1ccc(C2CC(c3ccccc3)=NN2c2ccc(/C=N/NC(=O)c3ccncc3)cc2)cc1 (stereo unspecified)	48	0	0	0	0	0
COC(=O)c1cc(-c2ccc(C)o2)nc2ccccc12	0	0	0	0	0	0
CCCN1CCN(S(=O)(=O)c2cn(C)nc2C)CC1	0	0	0	0	0	37.7
COc1cc(C2C(C#N)=C(N)Oc3cc(C)oc(=O)c32)cc2c1OCO2 (stereo unspecified)	65.3	68.9	0	0	0	49.5
COCC(C)n1c(SCC(=O)Nc2sccc2C(N)=O)nc2ccccc2c1=O (stereo unspecified)	-	-	0	-	-	-
Cc1cc(O)ccc1Nc1nc2ccccc2nc1Nc1ccc(O)cc1C	0	24	0	0	0	75
CC[n+]1c(/C=C/N(C)c2ccccc2)n(-c2ccccc2)c2ccc(-c3nc4ccccc4s3)cc21	0	0	0	0	40.8	0
O=C(Nc1cnns1)Oc1ccccc1	-	-	0	-	-	-
CC1(OC(=O)C2CCCC2)C(=O)C=C2C=C3CCCN3C=C2C1=O (stereo unspecified)	0	-	-	-	-	-
O=C1/C(=C/c2ccc(Br)cc2)Oc2cc(O)ccc21	0	0	0	0	0	36
Cc1ccc(S(=O)(=O)N(C)C)cc1NC(=S)NNC(=O)C(N)=O	0	0	0	0	0	61

Compound activity (PubChem BioAssay)
